target: T1, C-C chemokine receptor type 4 (Homo sapiens, UniProt P51679); test: Displacement of [125I]MDC from CCR4 expressed in human CEM cell line; format: cell-based, CCRF-CEM; settings: not given
T1 sequence (P51679 whole entry): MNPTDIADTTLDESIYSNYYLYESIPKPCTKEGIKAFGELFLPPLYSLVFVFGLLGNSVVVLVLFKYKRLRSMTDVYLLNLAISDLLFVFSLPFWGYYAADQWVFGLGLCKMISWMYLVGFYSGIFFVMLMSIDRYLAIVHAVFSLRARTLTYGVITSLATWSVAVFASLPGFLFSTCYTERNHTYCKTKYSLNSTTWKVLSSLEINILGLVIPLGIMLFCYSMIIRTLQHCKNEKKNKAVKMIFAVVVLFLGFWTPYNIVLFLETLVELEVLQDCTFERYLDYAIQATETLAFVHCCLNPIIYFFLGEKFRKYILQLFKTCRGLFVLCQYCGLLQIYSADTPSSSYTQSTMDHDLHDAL

Row | IC50 [nM] | SMILES
1 | 31 | c1ccc2c(Nc3nc(CN(CC4CCCCC4)CC4CCCCC4)cs3)cccc2c1
2 | 3000 | Cc1csc(Nc2cccc3ccccc23)n1

tested on: not listed separately; test: Oral bioavailability in rat at 2 mg/kg, po; format: ADME, organism-based; settings: in vivo
How it was run: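 Rats dosed by oral gavage at 2 mg/kg; oral bioavailability determined.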

Row | bioavailability [%] | SMILES
3 | 63 | c1ccc2c(Nc3nc(CN(CC4CCCCC4)CC4CCCCC4)cs3)cccc2c1
4 | 2 | Cc1csc(Nc2cccc3ccccc23)n1

target: T1, C-C chemokine receptor type 4; test: Displacement of [125I]TARC from CCR4 expressed in human CEM cell line; format: cell-based, CCRF-CEM; settings: not given
How it was run: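 CEM cells at 5 · 10^6/mL in RPMI-1640 with 0.5% BSA, incubated with compound (diluted in DMSO) and [125I]TARC diluted to 100 pM in buffer, 2 h at room temperature. Bound ligand collected by filtration through GF/B filters and counted by scintillation. Values are means of three experiments (standard deviation ±30%).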

Row | SMILES | IC50 [nM]
5 | NCc1csc(Nc2cccc3ccccc23)n1 | > 25000
6 | CC(C)(C)c1ccc(-c2csc(Nc3cccc4ccccc34)n2)cc1 | 900
7 | CC(C)c1csc(Cc2cccc3ccccc23)n1 | > 25000
8 | CC(C)(C)c1csc(Nc2cccc3cccnc23)n1 | > 25000
9 | CC(C)(C)c1csc(Nc2ccccc2)n1 | 4500
10 | CC(C)c1ccccc1Nc1nc(C(C)(C)C)cs1 | 440
11 | Cc1cccc(Nc2cc(CN(Cc3ccccc3C(F)(F)F)CC3CCCCC3)no2)c1C | 12100
12 | CCNCc1csc(Nc2cccc3ccccc23)n1 | 1000
13 | CC(C)(C)c1csc(Nc2cccc3[nH]ccc23)n1 | 490
14 | Cc1csc(N(C)c2cccc3ccccc23)n1 | > 25000
15 | Cc1cccc(Nc2cc(CN(Cc3ccccc3C(F)(F)F)CC3CCCCC3)n[nH]2)c1C | > 25000
16 | c1ccc(-c2csc(Nc3cccc4ccccc34)n2)cc1 | 5500
17 | CC(C)(C)c1ccnc(Nc2cccc3ccccc23)n1 | > 25000
18 | CC(C)(C)c1csc(Nc2cccc3cnccc23)n1 | 1500
19 | Cc1cccc(Nc2cc(CN(Cc3ccccc3C(F)(F)F)CC3CCCCC3)nn2C)c1C | 370
20 | Cc1ccccc1Nc1nc(C(C)(C)C)cs1 | 900
21 | Cc1csc(Nc2cccc3ccccc23)n1 | 1700
22 | Cc1cccc(Nc2nc(C(C)(C)C)cs2)c1 | 2000
23 | CCN(CC)Cc1csc(Nc2cccc3ccccc23)n1 | 800

Compounds with a lower IC50, results first:

Row | IC50 [nM] | SMILES
24 | 37 | Cn1ccc2c(Nc3nc(C(C)(C)C)cs3)cccc21
25 | 260 | Cc1cccc(Nc2nc(C(C)(C)C)cs2)c1C
26 | 80 | CC(C)(C)c1coc(Nc2cccc3ccccc23)n1
27 | 45 | CC(C)CN(Cc1csc(Nc2cccc3ccccc23)n1)CC(C)C
28 | 170 | CC(C)c1csc(Nc2cccc3ccccc23)n1
29 | 18 | c1ccc2c(Nc3nc(CN(CC4CCCCC4)CC4CCCCC4)cs3)cccc2c1
30 | 340 | Cc1cccc(Nc2cccc(CN(Cc3ccccc3C(F)(F)F)CC3CCCCC3)n2)c1C
31 | 300 | CC(C)(C)c1csc(Nc2cccc3ncccc23)n1
32 | 210 | CC(C)(C)c1csc(Nc2cccc3c2CCCC3)n1
33 | 210 | CCn1ccc2c(Nc3nc(C(C)(C)C)cs3)cccc21
34 | 14 | FC(F)(F)c1ccccc1CN(Cc1csc(Nc2cccc3ccccc23)n1)CC1CCCCC1
35 | 80 | CC(C)(C)c1csc(Nc2cccc3ccccc23)n1
36 | 220 | CC(C)(C)Cc1csc(Nc2cccc3ccccc23)n1

tested on: not listed separately; test: Terminal half life in rat at 0.5 mg/kg, iv; format: ADME, organism-based; set-up: dose 0.5 mg/kg, route intravenous; settings: in vivo

Row | half-life [h] | SMILES
37 | 3.6 | c1ccc2c(Nc3nc(CN(CC4CCCCC4)CC4CCCCC4)cs3)cccc2c1
38 | 0.4 | Cc1csc(Nc2cccc3ccccc23)n1

tested on: not listed separately; test: Clearance in rat at 0.5 mg/kg, iv; format: ADME, organism-based; set-up: dose 0.5 mg/kg, route intravenous; settings: in vivo

Row | clearance [mL/min/kg] | SMILES
39 | 17.8 | c1ccc2c(Nc3nc(CN(CC4CCCCC4)CC4CCCCC4)cs3)cccc2c1
40 | 70 | Cc1csc(Nc2cccc3ccccc23)n1
